In ChEMBL document CHEMBL1124929, “Indolo[2,1-a]isoquinolines. Syntheses, steroid hormone receptor binding affinities, and cytostatic activity” (1990):

Experiments:
[1] = molecular target: T1, Androgen Receptor (Bos taurus) (UniProt Q5EM59); assay: Relative binding affinity(RBA) for 50% displacement of [3H]mibolerone from Androgen receptor compared to testorone
T1 sequence (whole entry): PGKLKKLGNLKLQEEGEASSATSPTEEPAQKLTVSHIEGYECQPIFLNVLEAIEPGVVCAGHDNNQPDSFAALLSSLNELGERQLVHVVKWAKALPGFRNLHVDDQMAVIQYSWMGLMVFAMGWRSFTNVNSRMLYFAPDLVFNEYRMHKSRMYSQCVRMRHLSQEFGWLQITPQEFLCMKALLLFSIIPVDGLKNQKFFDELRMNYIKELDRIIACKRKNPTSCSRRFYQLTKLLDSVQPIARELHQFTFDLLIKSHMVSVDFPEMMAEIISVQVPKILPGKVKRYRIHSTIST
Summary of the method: (§1)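 Receptor source was calf uterine cytosol (105000g supernatant, 3 mg/mL protein in assay). Buffers were Tris/EDTA pH 7.4, with NaN₃ for ER, molybdate/glycerol for AR, and sucrose for PR. Tracers were 1 nM [³H]estradiol, [³H]mibolerone or [³H]Org 2058. Incubation was at 0–4 °C for 16 h (ER) or 2 h (AR, PR), with 4–6 competitor concentrations. Nonspecific binding used 2 µM of the unlabeled hormone. Separation was by dextran-coated charcoal. RBA is the ratio of IC50 values for hormone and compound ×100, mean of two triplicate experiments.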

[2] = molecular target: Estrogen receptor (Bos taurus) (UniProt Q9XSB5+P49884); assay: Relative binding affinity(RBA) for 50% displacement of [3H]-estradiol from Estrogen receptor compared to 17-beta-estradiol; format: protein assay; summary of the method: as §1
MCF7 [3] = assay: Effect on hormone-dependent MCF-7 human breast cancer cell proliferation at 1x10E-6M; format: functional
Summary of the method: (§2)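 Cells were plated at about 2 × 10⁴ per well in six-well dishes. MCF-7 cells were grown in modified improved MEM with 5% NCS, switched to charcoal-treated NCS two weeks before the test, and exposed for 5 days with a re-dose on day 4. MDA-MB 231 cells were grown in McCoy 5a with 10% NCS and exposed for 2 days. Compounds were given 1 day after plating in 0.1% DMSO, with DMSO-matched controls. Read-out was cell number as % T/C, mean of three experiments with six dishes.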

MCF7 [4] = assay: Effect on [3H]-thymidine incorporation into MCF-7 human breast cancer cells at 1x10E-5 M; format: functional
Summary of the method: (§3)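 Cells were seeded at ~2 × 10⁴ per well, treated from the next day in 0.1% DMSO, with DMSO controls. MCF-7 cells were held in charcoal-stripped NCS for 2 weeks, treated for 5 days and re-dosed on day 4. MDA-MB 231 cells were grown in McCoy 5a/10% NCS and treated for 2 days. At the end, 1 µCi [³H]thymidine per well was added for 2 h. Result is % T/C, mean of three experiments × six dishes.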

MDA-MB-231 [5] = assay: Effect on [3H]thymidine incorporation into MDA-MB 231 human breast cancer cells at 5x10E-6M; format: functional; summary of the method: as §3
MCF7 [6] = assay: Effect on [3H]thymidine incorporation into MCF-7 human breast cancer cells at 1x10E-6M; format: functional; summary of the method: as §3
MCF7 [7] = assay: Effect on hormone-dependent MCF-7 human breast cancer cell proliferation at 1x10E-5 M; format: functional; summary of the method: as §2
MDA-MB-231 [8] = assay: Cytostatic effect on hormone-independent MDA-MB 231 human breast cancer cell proliferation at5x10E-6M; format: functional; summary of the method: as §2
MDA-MB-231 [9] = assay: Effect on [3H]-thymidine incorporation into MDA-MB 231 human breast cancer cells at 1x10E-6M; format: functional; summary of the method: as §3
Bos taurus = organism: Bos taurus; assay: Relative binding affinity(RBA) as ratio of progesterone and compound required to displace [3H]-org 2058 binding to Progesterone receptor by 50%; summary of the method: as §1
MDA-MB-231 [10] = assay: Effect on [3H]thymidine incorporation into MDA-MB 231 human breast cancer cells at 1x10E-5 M; format: functional; summary of the method: as §3
MDA-MB-231 [11] = assay: Cytostatic effect on hormone-independent MDA-MB 231 human breast cancer cell proliferation at 1x10E-6M; format: functional; summary of the method: as §2
MDA-MB-231 [12] = assay: Cytostatic effect on hormone-independent MDA-MB 231 human breast cancer cell proliferation at 1x10E-5 M; format: functional; summary of the method: as §2
MCF7 [13] = assay: Effect on hormone-dependent MCF-7 human breast cancer cell proliferation at 5x10E-6M; format: functional; summary of the method: as §2
[14] = molecular target: T2, Estrogen receptor (Mus musculus) (UniProt O08537+P19785); assay: (§4) Estrogenic activity in uterotrophic assay in immature mice at 250 ug subcutaneous dose; format: functional
Summary of the method: (§5)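 Immature female NMRI mice, 20 days old, in groups of 6-10, were dosed sc once daily for three consecutive days. Compounds were given in PEG/0.9% saline 1:1; vehicle controls were included. Animals were killed 24 h after the last dose. Uteri were fixed in Bouin solution and the effect was taken as uterine dry weight (mg)/body weight (g) ×100, given as mean ± SD.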

[15] = molecular target: T3, Androgen receptor (Mus musculus) (UniProt P19091); assay: Inhibition of seminal vesicle weight in intact mice at 100 ug
T3 sequence (whole entry): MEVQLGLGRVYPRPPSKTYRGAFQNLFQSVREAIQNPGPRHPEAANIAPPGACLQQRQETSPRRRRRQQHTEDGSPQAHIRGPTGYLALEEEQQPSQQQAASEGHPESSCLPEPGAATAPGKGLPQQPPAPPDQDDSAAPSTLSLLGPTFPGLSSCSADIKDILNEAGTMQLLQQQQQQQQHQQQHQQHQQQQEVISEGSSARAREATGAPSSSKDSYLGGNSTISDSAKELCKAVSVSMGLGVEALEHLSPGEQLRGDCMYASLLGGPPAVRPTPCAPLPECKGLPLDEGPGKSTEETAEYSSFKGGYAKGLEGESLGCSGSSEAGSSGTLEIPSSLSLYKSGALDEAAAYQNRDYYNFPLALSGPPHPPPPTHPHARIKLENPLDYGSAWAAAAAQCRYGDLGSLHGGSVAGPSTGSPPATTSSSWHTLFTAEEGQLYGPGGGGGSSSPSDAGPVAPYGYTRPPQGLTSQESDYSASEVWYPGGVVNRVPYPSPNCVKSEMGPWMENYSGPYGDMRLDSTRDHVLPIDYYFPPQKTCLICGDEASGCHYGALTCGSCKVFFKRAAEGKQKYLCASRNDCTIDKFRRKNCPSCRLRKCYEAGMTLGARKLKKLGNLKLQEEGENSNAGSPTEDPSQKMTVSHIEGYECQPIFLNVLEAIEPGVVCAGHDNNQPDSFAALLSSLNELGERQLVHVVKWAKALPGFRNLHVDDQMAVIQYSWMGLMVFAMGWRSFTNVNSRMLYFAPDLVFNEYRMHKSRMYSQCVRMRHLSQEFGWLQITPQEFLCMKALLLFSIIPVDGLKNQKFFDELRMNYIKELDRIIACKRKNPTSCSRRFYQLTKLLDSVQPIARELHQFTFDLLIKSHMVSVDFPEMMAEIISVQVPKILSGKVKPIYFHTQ

[16] = molecular target: T2, Estrogen receptor (Mus musculus); assay: Inhibition of 0.4 ug estrone-stimulated uterine growth in mice at 10.0 ug subcutaneous dose; format: functional
Summary of the method: (§6)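 Immature 20-day-old female NMRI mice received sc injections on three consecutive days. Each injection held 0.4 µg estrone plus the compound in PEG/saline 1:1. […] Significance was tested by Mann-Whitney U test.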

[17] = molecular target: T2, Estrogen receptor (Mus musculus); assay: (§7) Estrogenic activity in uterotrophic assay in immature mice at 10.0 ug subcutaneous dose; format: functional; summary of the method: as §5
[18] = molecular target: T2, Estrogen receptor (Mus musculus); assay: Inhibition of 0.4 ug estrone-stimulated uterine growth in mice at 2 ug subcutaneous dose; format: functional; summary of the method: as §6
[19] = molecular target: T2, Estrogen receptor (Mus musculus); assay: as §7; format: functional; summary of the method: as §5; remark: listed apart in the source
[20] = molecular target: T2, Estrogen receptor (Mus musculus); assay: Inhibition of 0.4 ug estrone-stimulated uterine growth in mice at 50.0 ug subcutaneous dose; format: functional; summary of the method: as §6
MCF7 [21] = assay: Effect on [3H]thymidine incorporation into MCF-7 human breast cancer cells at 1x10E-5 M; format: functional; summary of the method: as §3
MCF7 [22] = assay: Effect on [3H]thymidine incorporation into MCF-7 human breast cancer cells at 5x10E-6M; format: functional; summary of the method: as §3
[23] = molecular target: T3, Androgen receptor (Mus musculus); assay: Relative effect on seminal vesicle weight in adult and castrated mice at 100 ug dose; format: functional, tissue-based
Summary of the method: (§8)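 Adult male mice, 23–25 g, six per group, were used intact or castrated via the scrotal route under ether 5 days before the test. Castrates received 0.3 mg testosterone propionate daily. Compounds were injected daily in olive oil for nine days. Seminal vesicles were taken 24 h later, fixed in Bouin solution, dried overnight at 100 °C and weighed. Result is organ mg/body g ×100; % inhibition = [1 − treated/control] × 100.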

[24] = molecular target: T2, Estrogen receptor (Mus musculus); assay: (§9) Estrogenic activity in uterotrophic assay in immature mice at 50.0 ug subcutaneous dose; format: functional; summary of the method: as §5
[25] = molecular target: T2, Estrogen receptor (Mus musculus); assay: (§10) Estrogenic activity in uterotrophic assay in immature mice at 2 ug subcutaneous dose; format: functional; summary of the method: as §5
[26] = molecular target: T2, Estrogen receptor (Mus musculus); assay: Inhibition of 0.4 ug estrone-stimulated uterine growth in mice at 250 ug subcutaneous dose; format: functional; summary of the method: as §6
[27] = molecular target: T2, Estrogen receptor (Mus musculus); assay: as §9; format: functional; summary of the method: as §5; remark: listed apart in the source
[28] = molecular target: T3, Androgen receptor (Mus musculus); assay: Relative effect on seminal vesicle weight in adult and castrated mice at 1000 ug dose; format: functional, tissue-based; summary of the method: as §8
[29] = molecular target: T3, Androgen receptor (Mus musculus); assay: Inhibition of testosterone-stimulated seminal vesicle growth in castrated mice supplemented with 0.3 mg of TP at 1000.0 ug; format: functional; summary of the method: as §8
[30] = molecular target: T3, Androgen receptor (Mus musculus); assay: Relative effect on seminal vesicle weight in adult and castrated mice supplemented with 0.3 mg TP at 1000 ug dose; format: functional, tissue-based; summary of the method: as §8
[31] = molecular target: T2, Estrogen receptor (Mus musculus); assay: as §4; format: functional; summary of the method: as §5; remark: listed apart in the source
[32] = molecular target: T2, Estrogen receptor (Mus musculus); assay: as §10; format: functional; summary of the method: as §5; remark: listed apart in the source

T2 sequence (O08537 whole entry, looked up): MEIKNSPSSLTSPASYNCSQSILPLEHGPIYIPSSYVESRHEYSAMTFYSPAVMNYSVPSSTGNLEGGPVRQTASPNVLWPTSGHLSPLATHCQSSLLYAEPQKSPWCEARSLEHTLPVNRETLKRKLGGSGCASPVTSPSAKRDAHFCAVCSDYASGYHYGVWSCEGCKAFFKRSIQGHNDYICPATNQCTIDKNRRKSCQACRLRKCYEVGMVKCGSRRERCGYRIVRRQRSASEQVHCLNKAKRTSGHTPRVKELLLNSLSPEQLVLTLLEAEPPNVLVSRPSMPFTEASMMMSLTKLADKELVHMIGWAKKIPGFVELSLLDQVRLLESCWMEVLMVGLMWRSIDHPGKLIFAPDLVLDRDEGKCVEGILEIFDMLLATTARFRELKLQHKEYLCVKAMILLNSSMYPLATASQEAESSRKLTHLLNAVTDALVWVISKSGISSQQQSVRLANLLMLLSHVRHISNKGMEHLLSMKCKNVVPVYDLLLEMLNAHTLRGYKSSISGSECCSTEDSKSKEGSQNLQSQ
T2 sequence (P19785 whole entry, looked up): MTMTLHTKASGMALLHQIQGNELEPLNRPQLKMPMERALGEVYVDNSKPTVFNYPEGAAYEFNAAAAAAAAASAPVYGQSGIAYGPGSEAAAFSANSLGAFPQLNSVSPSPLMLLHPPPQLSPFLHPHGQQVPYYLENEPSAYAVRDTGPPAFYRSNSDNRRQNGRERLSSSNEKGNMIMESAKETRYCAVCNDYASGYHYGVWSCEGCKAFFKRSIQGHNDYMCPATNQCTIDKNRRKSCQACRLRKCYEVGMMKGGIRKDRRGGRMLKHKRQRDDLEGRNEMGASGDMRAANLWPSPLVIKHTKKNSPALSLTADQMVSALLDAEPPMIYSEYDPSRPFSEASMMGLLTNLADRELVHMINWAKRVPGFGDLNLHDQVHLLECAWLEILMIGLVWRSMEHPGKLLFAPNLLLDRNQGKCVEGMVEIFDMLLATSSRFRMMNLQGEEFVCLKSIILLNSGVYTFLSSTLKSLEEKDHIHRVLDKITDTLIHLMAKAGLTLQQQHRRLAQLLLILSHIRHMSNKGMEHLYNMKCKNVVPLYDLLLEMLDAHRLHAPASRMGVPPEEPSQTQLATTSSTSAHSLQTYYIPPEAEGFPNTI

RBA [1] | RBA [2] | RBA (Bos taurus) | SMILES | T/C (MCF7 [3]) [%] | T/C (MCF7 [4]) [%] | T/C (MDA-MB-231 [5]) [%] | T/C (MCF7 [6]) [%] | T/C (MCF7 [7]) [%] | T/C (MDA-MB-231 [8]) [%] | T/C (MDA-MB-231 [9]) [%] | T/C (MDA-MB-231 [10]) [%] | T/C (MDA-MB-231 [11]) [%] | T/C (MDA-MB-231 [12]) [%] | also measured
< 0.01 | < 0.01 | – | CC(=O)Oc1cc2c(cc1OC(C)=O)-c1cc3cc(OC(C)=O)c(OC(C)=O)cc3n1CC2 | – | – | – | – | – | – | – | – | – | – | –
0.01 | 1.5 | < 0.01 | CCc1cc2cc(OC(C)=O)ccc2c2cc3ccc(OC(C)=O)cc3n12 | 75 | 3 | 7 | 70 | 5 | 8 | 80 | 3 | – | – | –
– | – | – | CC/C(=C(\c1ccccc1)c1ccc(OCCN(C)C)cc1)c1ccccc1 [TAMOXIFEN] | 51 | 5 | – | 46 | 17 | – | 100 | 97 | 107 | 94 | –
2.5 | 4 | 0.05 | CCC1Cc2cc(OC(C)=O)ccc2-c2cc3ccc(OC(C)=O)cc3n21 (stereo not given) | 67 | – | 11 | 42 | 6 | 11 | 93 | 8 | 98 | 11 | T/C (MCF7 [13]): 39%; Effect [14]: 40.5; inhibition [15]: 21%; inhibition [16]: 17.4%; Effect [17]: 15.7; inhibition [18]: 2.8%; Effect [19]: 44.5; inhibition [20]: 31%; T/C (MCF7 [21]): 2%; T/C (MCF7 [22]): 24%; Relative seminal vesicle weight [23]: 156; Effect [24]: 18.5; Effect [25]: 11.5; inhibition [26]: 6.8%; Effect [27]: 18.5; Relative seminal vesicle weight [28]: 121; inhibition [29]: 12%; Relative seminal vesicle weight [30]: 200; Effect [31]: 48.2; Effect [32]: 49.6
< 0.01 | 0.05 | – | CC(=O)Oc1ccc2cc3n(c2c1)CCc1cc(OC(C)=O)c(OC(C)=O)cc1-3 | – | – | – | – | – | – | – | – | – | – | –
